{"data": "Results gathered from unrelated publications", "organism": "Severe acute respiratory syndrome coronavirus 2", "mode": "inhibitor", "note": "Lines come from different studies, so protocols differ."}
{"SMILES": "COc1ncc(-c2cn([C@@H]3O[C@](F)(COC(=O)C(C)C)[C@@H](OC(=O)C(C)C)[C@H]3OC(=O)C(C)C)cn2)c(N)n1", "test": "viral replication", "system": "A549-ACE2", "setting": "24 h", "IC50 [nM]": 41900}
{"SMILES": "CCC(CC)COC(=O)[C@H](C)N[P@](=O)(OC[C@H]1O[C@@](C#N)(c2ccc3c(N)ncnn23)[C@H](O)[C@@H]1O)Oc1ccccc1", "test": "viral replication", "system": "A549-hACE2-TMPRSS2", "setting": "24 h", "IC50 [nM]": 100}
{"SMILES": "Cc1ccc(NC(=O)C2(c3ccc4c(c3)OC(F)(F)O4)CC2)nc1-c1cccc(C(=O)O)c1", "test": "viral replication", "system": "Caco-2", "setting": "replicon", "IC50 [nM]": 964}
{"SMILES": "CC(C)C(=O)OC[C@@]1(F)O[C@@H](n2cnc(-c3c[nH]c(=O)[nH]c3=O)c2)[C@H](OC(=O)C(C)C)[C@@H]1OC(=O)C(C)C", "test": "viral replication", "system": "A549-ACE2", "setting": "24 h", "IC50 [nM]": 49800}
{"SMILES": "O=c1[nH]c2ccccc2n1C1CCN(CCCC(c2ccc(F)cc2)c2ccc(F)cc2)CC1", "test": "viral replication", "system": "Calu-3", "setting": "replicon", "IC50 [nM]": 4910}
{"SMILES": "O=C(Nc1ccc([N+](=O)[O-])cc1Cl)c1cc(Cl)ccc1O", "test": "viral entry", "system": "HeLa-ACE2", "setting": "pseudovirus", "IC50 [nM]": 1350}
{"SMILES": "COc1nc(N)ncc1-c1cn([C@@H]2O[C@](F)(CO)[C@@H](O)[C@H]2O)cn1", "test": "viral replication", "system": "A549-ACE2", "setting": "24 h", "IC50 [nM]": "> 100000"}
{"SMILES": "Cc1ccccc1-n1nnnc1Sc1ccc(C(=O)c2ccccc2)cc1[N+](=O)[O-]", "test": "viral replication", "system": "A549-hACE2-TMPRSS2", "setting": "24 h", "IC50 [nM]": 25300}
{"SMILES": "Cc1cn2nc([C@@H]3CCCCN3C(=O)c3cc(Cl)ccc3NS(C)(=O)=O)cc2nc1N1CC[C@H](N)C1", "test": "viral entry", "system": "HeLa-ACE2", "setting": "pseudovirus", "IC50 [nM]": 320}
{"SMILES": "CCOc1nc2cccc(C(=O)O)c2n1Cc1ccc(-c2ccccc2-c2nnn[nH]2)cc1", "test": "viral replication", "system": "Caco-2", "setting": "replicon", "IC50 [nM]": 714}
